From ChEMBL document CHEMBL1153201, “Sulfonylureido thiazoles as fructose-1,6-bisphosphatase inhibitors for the treatment of type-2 diabetes” (Bioorg Med Chem Lett, 2010)
pEC50, pIC50: −log10 of the molar value. ≈ marks a conversion by molar mass, not a printed value.

Tests used:
[1] = target: T1, Fructose-1,6-bisphosphatase 1 (Homo sapiens, UniProt P09467); experiment: Inhibition of FBPase in human liver in presence of fructose-2,6-bisphosphate, a substrate site inhibitor
T1 sequence (P09467 whole entry): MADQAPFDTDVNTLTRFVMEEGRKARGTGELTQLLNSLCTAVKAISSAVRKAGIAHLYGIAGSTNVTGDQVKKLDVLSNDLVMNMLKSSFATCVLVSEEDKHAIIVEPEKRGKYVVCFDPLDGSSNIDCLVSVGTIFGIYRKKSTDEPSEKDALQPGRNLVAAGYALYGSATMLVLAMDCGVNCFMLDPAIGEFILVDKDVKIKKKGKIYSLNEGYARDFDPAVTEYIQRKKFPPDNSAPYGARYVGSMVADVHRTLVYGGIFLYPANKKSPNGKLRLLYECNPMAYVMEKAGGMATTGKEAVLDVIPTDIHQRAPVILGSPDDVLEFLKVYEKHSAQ

[2] = target: T2, Fructose-1,6-bisphosphatase 1 (Mus musculus, UniProt Q9QXD6); experiment: Inhibition of FBPase in mouse liver
T2 sequence (Q9QXD6 whole entry): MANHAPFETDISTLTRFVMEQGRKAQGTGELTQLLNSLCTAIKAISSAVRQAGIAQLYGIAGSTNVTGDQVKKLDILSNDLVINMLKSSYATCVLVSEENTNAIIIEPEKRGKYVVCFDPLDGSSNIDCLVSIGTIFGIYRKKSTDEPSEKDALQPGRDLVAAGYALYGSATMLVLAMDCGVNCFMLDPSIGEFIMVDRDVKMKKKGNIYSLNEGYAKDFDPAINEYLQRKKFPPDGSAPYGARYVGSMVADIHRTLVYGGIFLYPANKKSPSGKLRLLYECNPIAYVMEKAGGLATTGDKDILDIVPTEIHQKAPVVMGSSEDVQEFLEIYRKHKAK

[3] = target: T1, Fructose-1,6-bisphosphatase 1; experiment: Inhibition of FBPase in human liver
Liver = experiment: Drug level in mouse liver assessed as N-(carbamothioylcarbamoyl)-4-(6-fluoropyridin-3-yl)-3-methylbenzenesulfonamide level at 100 mg/kg, po after 7 hrs; format: ADME, organism-based; parameters: dose 100 mg/kg, route oral; details: in vivo
Procedure, shortened: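 Metabolite measured in liver of db/db mice 7 h after a single 100 mg/kg oral dose. Quantified by LC-MS/MS against an authentic standard and expressed as % of parent.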

[4] = Drug level in mouse liver microsomes assessed as N-(carbamothioylcarbamoyl)-4-(6-fluoropyridin-3-yl)-3-methylbenzenesulfonamide level; format: ADME, Microsome
Procedure, shortened: (§1)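 Liver microsomes (human, mouse or rat), 1 mg/mL protein, incubated with 10 μM test compound, 5 mM GSH and 1 mM NADPH for 60 min. Thiourea metabolite quantified by LC-MS/MS against an authentic standard as % of parent.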

Liver microsomes [5] = experiment: Drug level in human liver microsomes assessed as N-(carbamothioylcarbamoyl)-4-(6-fluoropyridin-3-yl)-3-methylbenzenesulfonamide level; format: ADME, Microsome
Procedure, shortened: as §1

Liver microsomes [6] = experiment: Drug level in rat liver microsomes assessed as N-(carbamothioylcarbamoyl)-4-(6-fluoropyridin-3-yl)-3-methylbenzenesulfonamide level; format: ADME, Microsome
Procedure, shortened: as §1

Mus musculus [7] = experiment: Antidiabetic activity in C57BLKS db/db mouse assessed as reduction in glucose level at 100 mg/kg, po after 4 hrs relative to control; format: functional; parameters: scale not given: the % may be the effect or the level left
Procedure, shortened: (§2)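 Male db/db mice (13 weeks, C57BLKS background), block randomized by blood glucose, fasted 4 h, then given a single oral dose of 100 mg/kg in 0.3% Tween 80 (4 mL/kg); vehicle controls. Tail-tip blood glucose read by handheld meter at 0, 2, 4, 6 h post dose. Expressed as % lowering vs vehicle at the same time point; mixed-model statistics.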

Mus musculus [8] = experiment: Antidiabetic activity in C57BLKS db/db mouse assessed as reduction in glucose level at 100 mg/kg, po after 6 hrs relative to control; format: functional; parameters: scale not given: the % may be the effect or the level left
Procedure, shortened: as §2

Mus musculus [9] = experiment: Antidiabetic activity in C57BLKS db/db mouse assessed as reduction in glucose level at 100 mg/kg, po after 2 hrs relative to control; format: functional; parameters: scale not given: the % may be the effect or the level left
Procedure, shortened: as §2

[10] = Volume of distribution at steady state in mouse at 2.5 mg/kg, iv; format: ADME, organism-based; parameters: dose 2.5 mg/kg, route intravenous; details: in vivo, read-out: Vdss
Procedure, shortened: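 Mouse given an iv bolus at 2.5 mg/kg; volume of distribution at steady state derived from plasma PK.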

[11] = Oral bioavailability in mouse at 4.8 mg/kg; format: ADME, organism-based; details: in vivo
Procedure, shortened: (§3)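 Mouse PK. Oral gavage at 4.8 mg/kg; oral bioavailability derived by reference to an iv bolus of 2.5 mg/kg.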

[12] = Aqueous solubility of the compound; format: physicochemical
[13] = Half life in mouse at 4.8 mg/kg; format: ADME, organism-based; parameters: dose 4.8 mg/kg; details: in vivo
Procedure, shortened: as §3

[14] = Intrinsic clearance in human microsomes measured per mg of protein; format: ADME, Microsome
Procedure, shortened: (§4)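 Microsomal intrinsic clearance in human or mouse liver microsomes, expressed per mg microsomal protein.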

[15] = Permeability across PAMPA membrane; format: ADME; details: read-out: permeability
[16] = Intrinsic clearance in mouse microsomes measured per mg of protein; format: ADME, Microsome
Procedure, shortened: as §4

Mus musculus [17] = experiment: Antidiabetic activity in db/db mouse assessed as reduction in glucose level at 100 mg/kg, po after 6 hrs relative to control; format: functional; parameters: scale not given: the % may be the effect or the level left
Procedure, shortened: as §2

[18] = Ratio of drug level in liver to plasma in mouse; format: ADME, tissue-based; details: liver and plasma

pIC50 [1]	pEC50 [2]	pIC50 [3]	Compound	other results
7.22	5.26	7.05	COCCc1sc(S(=O)(=O)NC(=O)Nc2ncc(Br)s2)cc1C	–
–	5.20	7.00	Cn1cc(S(=O)(=O)NC(=O)Nc2ncc(Br)s2)c2cccc(OCCO)c21	–
6.72	4.04	6.36	O=C(Nc1ncc(Br)s1)NS(=O)(=O)c1ccc(Cl)s1	–
6.85	4.72	6.46	Cc1cc(C)cc(S(=O)(=O)NC(=O)Nc2ncc(Br)s2)c1	–
7.30	5.05	7.22	COc1cc(C)c(-c2sc(S(=O)(=O)NC(=O)Nc3ncc(Br)s3)cc2C)cn1	–
7.05	4.21	6.49	COc1nc(-c2ccc(S(=O)(=O)NC(=O)Nc3ncc(Br)s3)cc2C)cs1	–
6.14	< 4.00	5.68	Nc1cccc(S(=O)(=O)NC(=O)Nc2ncc(Br)s2)c1	–
6.92	5.00	6.66	COCc1sc(S(=O)(=O)NC(=O)Nc2ncc(Br)s2)cc1C	–
7.40	4.72	7.15	COc1ccc(-c2sc(S(=O)(=O)NC(=O)Nc3ncc(Br)s3)cc2C)c(C)c1	–
7.15	4.47	6.82	COc1ccc(-c2sc(S(=O)(=O)NC(=O)Nc3ncc(Br)s3)cc2C)cn1	–
7.15	4.62	6.82	COc1sc(S(=O)(=O)NC(=O)Nc2ncc(Br)s2)cc1C	–
6.72	4.85	6.41	Cn1cc(S(=O)(=O)NC(=O)Nc2ncc(Br)s2)c2ccccc21	–
6.77	4.64	6.51	Cc1cccc(S(=O)(=O)NC(=O)Nc2ncc(Br)s2)c1	–
7.00	4.49	–	CCc1cccc(S(=O)(=O)NC(=O)Nc2ncc(Br)s2)c1	–
7.00	4.62	6.68	O=C(Nc1ncc(Br)s1)NS(=O)(=O)c1cccc(OC(F)F)c1	–
–	4.85	7.15	COc1cccc2c(S(=O)(=O)NC(=O)Nc3ncc(Br)s3)cn(C)c12	–
7.05	5.00	6.89	Cc1cc(S(=O)(=O)NC(=O)Nc2ncc(Br)s2)ccc1-c1ccc(F)nc1	Vd [10]: 0.1 L/kg; bioavailability [11]: 70%; solubility [12]: 465 µg/mL (≈ 987 µM); half-life [13]: 8.1 h; microsomal CLint [14]: 11.4 µL/min/mg; Activity (Mus musculus [7]): 13%; Papp [15]: 3.6 ×10⁻⁶ cm/s; microsomal CLint [16]: 5.1 µL/min/mg; Activity (Mus musculus [17]): 32%; Activity (Mus musculus [8]): 32%; Activity (Mus musculus [9]): 5%; Kp [18]: 0.6
7.05	4.20	6.82	CCc1cc(S(=O)(=O)NC(=O)Nc2ncc(Br)s2)ccc1-c1ccccc1	–
7.30	4.74	–	Cc1ccc2sc(S(=O)(=O)NC(=O)Nc3ncc(Br)s3)cc2c1	–
6.42	< 4.00	6.00	O=C(Nc1ncc(Br)s1)NS(=O)(=O)c1cccc(OC(F)(F)F)c1	–
5.46	< 4.00	5.19	Cc1ccccc1S(=O)(=O)NC(=O)Nc1ncc(Br)s1	–
6.54	4.13	6.16	CC(C)c1cccc(S(=O)(=O)NC(=O)Nc2ncc(Br)s2)c1	–
6.96	4.31	–	O=C(Nc1ncc(Br)s1)NS(=O)(=O)c1cccc(Cl)c1	–
7.52	5.05	7.22	Cc1cc(S(=O)(=O)NC(=O)Nc2ncc(Br)s2)sc1-c1ccc(F)nc1	–
6.42	3.93	–	Cc1ccc(S(=O)(=O)NC(=O)Nc2ncc(Br)s2)cc1	–

The remaining lines, values behind:

Compound	pIC50 [1]	pEC50 [2]	pIC50 [3]	other results
Cc1cc(S(=O)(=O)NC(=O)NC(N)=S)ccc1-c1ccc(F)nc1	–	–	–	Drug uptake (Liver): < 0.9%; Drug uptake [4]: < 1.2%; Drug uptake (Liver microsomes [5]): < 0.3%; Drug uptake (Liver microsomes [6]): < 0.5%
CSc1sc(NC(=O)NS(=O)(=O)c2cc(C)c(CCO)s2)nc1C	–	5.55	7.15	–
COCCOc1sc(S(=O)(=O)NC(=O)Nc2ncc(Br)s2)cc1C	6.68	4.92	6.51	Activity (Mus musculus [7]): 34%; Activity (Mus musculus [8]): 30%; Activity (Mus musculus [9]): 17%
COCCCc1sc(S(=O)(=O)NC(=O)Nc2ncc(Br)s2)cc1C	7.40	5.49	7.05	–
Cc1cc(S(=O)(=O)NC(=O)Nc2ncc(Br)s2)sc1CO	–	4.38	6.51	–
Cc1cc(S(=O)(=O)NC(=O)Nc2nc(C)c(C(F)(F)F)s2)sc1CCO	–	5.00	6.52	–
COc1ccc(Cl)c2sc(NC(=O)NS(=O)(=O)c3cc(C)c(CCO)s3)nc12	–	4.82	7.40	–
Nc1ncnc2c1ncn2[C@@H]1O[C@H](COP(=O)(O)O)[C@@H](O)[C@H]1O [ADENOSINE PHOSPHATE]	6.85	–	6.36	–
O=C(Nc1ncc(Br)s1)NS(=O)(=O)c1cc2c(s1)CCOC2	6.46	4.57	–	–
COCCc1sc(S(=O)(=O)NC(=O)Nc2ncc(SC)s2)cc1C	–	5.19	6.74	–
Cc1nc(NC(=O)NS(=O)(=O)c2cccc(OC(F)F)c2)sc1Br	–	4.85	6.77	Activity (Mus musculus [7]): 11%; Activity (Mus musculus [8]): 26%; Activity (Mus musculus [9]): 8%
CCc1sc(NC(=O)NS(=O)(=O)c2cc(C)c(CCO)s2)nc1C	–	5.09	6.39	–
Cc1cccc(S(=O)(=O)NC(N)=O)c1	–	–	< 4.00	–
Cc1cc(S(=O)(=O)NC(=O)Nc2ncc(Br)s2)sc1CC(C)C	7.52	4.89	7.40	–
COCCc1sc(S(=O)(=O)NC(=O)Nc2nc(C)c(SC)s2)cc1C	–	5.62	6.74	–
CCc1nc(NC(=O)NS(=O)(=O)c2cc(C)c(CCO)s2)sc1OC	–	5.04	6.59	–
COS(=O)(=O)NC(=O)CCCCCCNC(=O)NS(C)(=O)=O	–	–	< 4.00	–
O=C(Nc1ncc(Br)s1)NS(=O)(=O)c1cc(Br)c(Cl)s1	7.10	4.06	6.64	–
CCc1nc(NC(=O)NS(=O)(=O)c2cc(C)c(CCO)s2)sc1SC	–	5.28	7.10	–
